Assay: Toxicity liver stage against HepG2, at 10uM
Format: cell-based
Set-up: test concentration 10 uM, cell line HepG2-A16-CD81EGFP
Conditions: human, HepG2-A16-CD81EGFP cells; read-out: INHIBITION
Summary of the method: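 Uninfected HepG2-A16-CD81EGFP cells, 3 × 10^3 per well, 1536-well, plated on prespotted compound at 10 μM final, parasite-free screening media added to match infected plates; puromycin 10 μM positive, DMSO 0.5% negative; run in parallel with 48 h PbLuc assay at 37 °C, 5% CO2; viability by CellTiter-Glo luminescence, normalized to controls.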

Row | Structure (SMILES) | cytotoxicity at 10 µM
1 | N#Cc1ccc(CN2C[C@@H](F)[C@@H](OCc3nc4cnccc4[nH]3)C2)cc1 | -3.67%
2 | CC(C)(O)c1cc(CC2(NCc3ccco3)COC2)no1 | -1.7%
3 | CCCSc1nc(N)c(NC(=O)c2ccc(OC)c(OC)c2)c(=O)[nH]1 | -8.7%
4 | O=C1CCSCC(C(=O)N2CCC(O)CC2)N1 (centres undefined) | -4.2%
5 | Cn1nc(CNC(=O)CN2C(=O)CCC2=O)cc1C1CC1 | 2.89%
6 | Cn1cccc1C(=O)NC[C@H]1C[C@@H]2CN(C(=O)c3ccno3)C[C@H]2O1 | 0.903%
7 | COc1cccc(N2CC3(CCN(c4ccncn4)C3)CC2=O)c1 (centres undefined) | 8.61%
8 | O=C(NCC1CC[C@@]2(CNCCOC2)O1)c1cccnc1 (some centres undefined) | 2.32%
9 | CCS(=O)(=O)N1CCc2ncnc(C)c2CC1 | -0.0192%
10 | CCOC(=O)C1CN(S(=O)(=O)C2CC2)Cc2ncn(CC)c21 (centres undefined) | 6.71%
11 | CC(=O)N1CCC(c2nnc3ccc(C(=O)NC(C)C)cn23)C1 (centres undefined) | 6.37%
12 | CNC(=O)N1CCc2nc(C(=O)Nc3cccnc3)sc2CC1 | 1.99%
13 | Cc1noc([C@@]23CCO[C@@H]2CCN(C(=O)CN(C)C)C3)n1 | 10.1%
14 | CNC(=O)[C@@]12CCCN(c3ncccn3)[C@@H]1CN(c1ncc(F)cn1)C2 | -1.43%
15 | Cc1ccccc1CSc1ncc(Br)c(C(=O)O)n1 | 6.99%
16 | CSc1nc2cc(C)n(CC(N)=O)c2c(=O)n1CC(C)C | -11.3%
17 | CCC(=O)NS(=O)(=O)c1cccnc1Nc1cccc(Cl)c1Cl | 0.0207%
18 | COc1ncc(NC(=O)Nc2cc(C)ccc2OC)cn1 | 2.76%
19 | CCN(CC)C(=O)CSc1nc2cc(C)nc-2c(O)n1CC | 6.58%
20 | Cc1cc(C(F)(F)F)nn1CC(C)C(=O)NC(C)C (centres undefined) | 10%
21 | CCn1nc(C)c2nnn(CC(=O)Nc3c(C)cccc3C)c(=O)c21 | 5.22%
22 | Cc1cc(Nc2ccc(F)cn2)cc(C2CCN(Cc3ncc[nH]3)C2)n1 (centres undefined) | -8.26%

Row | Structure (SMILES) | cytotoxicity at 10 µM
23 | Cc1nn(C)cc1CN1CCN(CC2(c3ccccc3)CC2)CC1 | 1.25%
24 | COCC(=O)N1CCCC1c1cccc(Nc2ncc(C)s2)n1 (centres undefined) | -17%
25 | c1cnc(C2CCCN2c2cnccn2)cn1 (centres undefined) | -22.6%
26 | Cc1cccc(CN2CCCC2(C(N)=O)c2cnccn2)n1 (centres undefined) | -21.9%
27 | CCC(=O)N1CCC(c2cncc(Oc3cccnc3)n2)CC1 | -4.69%
28 | CC(=O)N1CCC(c2nccnc2-c2ccc(C(=O)O)cc2)CC1 | 11.1%
29 | Cc1c(C(=O)N2CCC(c3nc(C)n4ccsc34)CC2)cnn1C | -4.41%
30 | COc1ccc(CN2CCc3nc(C4CCCCN4C)ncc3C2)cc1 (centres undefined) | -1.08%
31 | O=C1CC(C(=O)Nc2nnc(-c3ccccn3)[nH]2)c2ccccc2N1 (centres undefined) | 7.92%
32 | Cc1ccc(CC(=O)NC2CCN(c3cccc(Cl)c3)C2)cn1 (centres undefined) | 2.49%
33 | O=C(CN1CCCS1(=O)=O)Nc1ccc(OC(F)F)cc1 | 1.34%
34 | Cc1nc(CN2CCCCC2Cn2cccn2)nc2ccccc12 (centres undefined) | -41.5%
35 | Cc1cnn(C2CCCN(C(=O)c3cc(-c4cccs4)n[nH]3)C2)c1 (centres undefined) | -7.83%
36 | CCCN(CC1COc2ccccc2O1)C(=O)C1=NN(C)C(=O)CC1 (centres undefined) | -41%
37 | CC(C)N1CCC(NC(=O)NCCC(=O)NCc2ccccc2)C1 (centres undefined) | -0.986%
38 | CCc1nc(CN(C)CC(=O)N(C)C2CC2)cs1 | -3.54%
39 | O=C(NCCNc1ncccn1)N1CCc2ccccc2C1 | -5.65%
40 | CN(C(=O)Cn1nc(-c2ccc(F)cc2)oc1=O)c1ccccc1 | -0.267%
41 | CC(=O)N1CCCN(C(=O)Cc2ccc3c(c2)OCO3)CC1 | -15.1%
42 | Cc1csc(C2CCCCN2C(=O)CCCn2cncn2)n1 (centres undefined) | -8.23%
43 | Cn1cc(C(=O)Nc2cccc(F)c2)ccc1=O | -9.66%
44 | Cc1ccc(C(C)NC(=O)N2CCNC(=O)CC2)cc1F (centres undefined) | 18.9%

Row | Structure (SMILES) | cytotoxicity at 10 µM
45 | OC(COCc1ccccc1)CSc1nnc2ccccn12 (centres undefined) | 2.95%
46 | COC(=O)CCCN(C)C(=O)c1cc(F)cc2[nH]cnc12 | -2.23%
47 | CC(C)N(C)CCNC(=O)N(C)CC1CCOCC1 | -17.2%
48 | Cc1cnccc1CCNC(=O)Nc1cnc(N(C)C)nc1 | 7.75%
49 | Cc1cc(=O)n2nc(Oc3ccc(F)c(F)c3)sc2n1 | -15.8%
50 | CC(c1ncc(-c2ccccc2)o1)N1CCN(C(=O)C(C)(C)C)CC1 (centres undefined) | 17.4%
51 | CSCCC(NC(=O)c1ccc2ccccc2n1)C(=O)O (centres undefined) | -3.09%
52 | CS(=O)(=O)CCCNC1(c2ccc(Br)cc2)CCC1 | -0.0862%
53 | O=C(CCc1ccsc1)N(Cc1ccccn1)C1CC1 | -4.87%
54 | Cn1cnc2c1CCN(CC(O)c1ccc3c(c1)OCCO3)C2 (centres undefined) | -13.7%
55 | CCS(=O)(=O)CC(=O)NC(c1ccc(F)cc1)C1CCCC1 (centres undefined) | 4.57%
56 | Cc1cc(CNC(=O)N2CCN(c3nc(C)c(C)s3)CC2)no1 | -1.01%
57 | Cn1cc(CN2CCCC3(CCN(C(=O)c4ccoc4)C3)C2)cn1 (centres undefined) | -71.9%
58 | c1ccc(-c2nnn3c2COC(CNCC2CC2)C3)cc1 (centres undefined) | -77.8%
59 | O=C(c1ccncn1)N1CCC[C@]2(C[C@@H](OCC3CC3)CO2)C1 | -78.9%
60 | CS(=O)(=O)CC(=O)N1C[C@@H]2CN(Cc3ccoc3)CCO[C@@H]2C1 | -69.2%
61 | CO[C@H]1CO[C@@]2(CCCN(S(=O)(=O)c3ccccc3)C2)C1 | -81.9%
62 | Cc1cc(CN2CCC3(CC2)C(=O)NCCN3CC2CC2)oc1C | -67.5%
63 | COCCO[C@H]1CCN(C(=O)c2ccc[nH]2)[C@H]1Cc1ccncc1 | -5.46%
64 | Fc1ccc2[nH]c(C3CCCN3Cc3c[nH]cn3)nc2c1 (centres undefined) | 0.786%
65 | COCCCN1CCCC(c2nccn2CC2CCC2)C1 (centres undefined) | -3.94%
66 | Cc1cc(NCCCC(F)(F)F)n2nc(C)cc2n1 | 0.894%

Row | Structure (SMILES) | cytotoxicity at 10 µM
67 | COc1cccc(-c2n[nH]cc2C(=O)NC(C)CC(=O)O)c1 (centres undefined) | -8.91%
68 | COc1cccc(OC2CN(C(=O)C3CCCN(C(=O)N(C)C)C3)C2)c1 (centres undefined) | 0.754%
69 | CN(C)C(=O)N1CC[C@]2(O)CCN(C(=O)c3ccc(C#N)nc3)C[C@@H]2C1 | -51%
70 | CN1CCCN(C(=O)c2csc(-c3ccc(C(F)(F)F)cc3)n2)CC1 | -5.81%
71 | CCCN(Cc1cccnc1)C(=O)C1CCCN(C)C1 (centres undefined) | 9.77%
72 | CC(C)(C)NS(=O)(=O)c1ccc(NC(=O)C2CC2)cc1 | -6.73%
73 | CCOCCn1c(=O)n(CCC(C)C)c2ncc(C(=O)O)cc21 | 2.62%
74 | Nc1ncccc1CN1C[C@@H](C(=O)O)[C@H](c2cccc(F)c2)C1 | -11.1%
75 | CN1CC2(CCN(CCCOCc3ccccc3)CC2)OC1=O | 3.12%
76 | Cn1ccnc1CN1CCCC(Cc2ccccn2)C1 (centres undefined) | 2.75%
77 | C=C(C)CN1CCN(Cc2nccn2C)C(C)C1 (centres undefined) | -14.6%
78 | Cn1cc(-c2nc(CN3CCN(c4nccs4)CC3)cs2)cn1 | -7.45%
79 | CCOc1ncccc1C(=O)N1CCCC(n2nc(C)nc2C)C1 (centres undefined) | -8.47%
80 | Cc1ccc(NS(=O)(=O)c2cc3c(c(C(=O)O)c2)OCCO3)c(F)c1 | -9.36%
81 | CC(C)c1noc(CCCC(=O)N2CCN(Cc3ccncc3)CC2)n1 | -6.59%
82 | COc1cccc2cc(CNC(=O)N3CCCC(O)C3)oc12 (centres undefined) | -8.8%
83 | CC(C)c1nccn1C1CCCN(C(=O)c2cccc3c2OCO3)C1 (centres undefined) | -7.71%
84 | COc1cc(CNCc2c(C)nn(C)c2N(C)C)ccn1 | -9.48%
85 | O=C(c1ccnc(C2CCNCC2)c1)N1CCCOCC1 | -3.64%
86 | CNC(=O)N1CCC2(CC1)CN(C(C)C)Cc1cc(F)ccc12 | -2.82%
87 | O=C(c1ccoc1)N1CCCC2(CCC(=O)N2Cc2cccnc2)C1 (centres undefined) | -4.41%
88 | CN(C)C(=O)COC1COC2(CCN(c3cccc(F)c3)CC2)C1 (centres undefined) | -66%

Row | Structure (SMILES) | cytotoxicity at 10 µM
89 | O=C(O)[C@]12CCCN(Cc3ccco3)C[C@H]1CN(c1ncccn1)C2 | 7.34%
90 | Cn1cc(N2CC3(CCN(CC4CCC4)CC3)OCC2=O)cn1 | -0.269%
91 | Cc1ccc(N2C[C@@H]3CN(Cc4csc(C)n4)CCO[C@@H]3C2)nn1 | 7.64%
92 | Cc1nc(COC[C@@]23CCC[C@@H]2CN(Cc2nccs2)C3)cs1 | 12.9%
93 | Cc1cnc(N2CCN3C[C@H](OCc4cccc(C)n4)C[C@H]3C2)nc1 | -1.25%
94 | CCS(=O)(=O)N1CC[C@H](OC)[C@H]2CN(Cc3ccncc3)C[C@H]21 | 10.3%
95 | CNC(=O)CN1CCCC12CCN(C(=O)c1ccc(F)cc1)CC2 | 5.03%
96 | CCS(=O)(=O)N1Cc2ncn(C)c2C(COCC2CCOCC2)C1 (centres undefined) | -72.6%
97 | Cc1nc(COC[C@H]2CC[C@H]3[C@H](CCN3c3ncccn3)O2)cs1 | -71.2%
98 | CCOCCN1Cc2cnn(C)c2C(COCC)C1 (centres undefined) | -62.6%
99 | c1cnc(N2CCO[C@H]3CN(Cc4csnn4)C[C@H]32)nc1 | -70.7%
100 | CNC(=O)[C@@H]1C[C@H]2CN(Cc3csc(C)n3)C[C@H]2N1C(C)C | 7.08%
101 | Cc1ccc(CN2CC[C@@H](O)[C@@H]2Cc2ccccc2)o1 | 1.73%
102 | O=C1N(CC2CC2)CCC12CCCN(c1ncc(F)cn1)C2 (centres undefined) | 4.79%
103 | CN1CC(=O)N(c2ccccc2)CC12CCN(S(C)(=O)=O)C2 (centres undefined) | -75.7%
104 | CCN1CC2(CC1=O)CN(Cc1ccc(C)o1)CCN(C(=O)C(C)C)C2 (centres undefined) | 2.84%
105 | CC(C)CC(=O)N1CC[C@H]2N(C)CC[C@@]2(C(=O)Nc2ccccc2)CC1 | -4.71%
106 | C[C@@H]1CN(C2CCOCC2)C[C@]12CCN(c1cccnc1)C2=O | 5.95%
107 | CC(C)N1CCO[C@@H]2CN(S(=O)(=O)c3cccs3)CC[C@@H]2C1 | 5.9%
108 | CCOc1ncnc2c1CCN(C(=O)CN(C)C)CC2 | -5.12%
109 | O=C(CC1[C@H]2CN(C(=O)CO)C[C@@H]12)Nc1cccnc1 (some centres undefined) | 9.19%
